This note sets out measurements from publication PMC7651632 (RSC Medicinal Chemistry, 2020).

The subject of one test is RAW 267.4 macrophages. The test can be described thus: Cytotoxicity screening against RAW267.4 macrophages. It is filed as cell-based, Mus musculus. In short, it runs like this:
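Only compounds retained after the axenic amastigote dose-response screen were tested. Host RAW 267.4 macrophages were used. […] Selectivity index is macrophage ED50 divided by axenic amastigote ED50.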

Test [1] relates to L. mexicana amastigotes within macrophage host (RAW 267.4). As to the kind of experiment: Infected cell assay: screening against infected macrophages. Conditions: 24 h. The format is cell-based, Leishmania mexicana.
In test [2] the test system is L. mexicana axenic amastigotes. As to the kind of experiment: Primary screen against axenic amastigotes, single concentration. It is filed as cell-based, Leishmania mexicana. Conditions: 50 μM, in duplicate, inhibition of amastigote proliferation. In short, it runs like this: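 Run in a 96-well format against mammalian-stage L. mexicana axenic amastigotes. Each test compound was tested at a single 50 μM in duplicate, with inhibition of amastigote proliferation as the read-out. Amphotericin B served as positive control, and plate robustness was judged by Z′ factor.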

The subject of test [3] is axenic L. mexicana amastigotes. The test can be described thus: Secondary dose response screen against axenic amastigotes. It is filed as cell-based, Leishmania mexicana. The conditions noted are these: 50 µM to 0.21 µM, 24 h + 24 h alamarBlue, 33 °C. (In general: The colour change of resazurin is a common sign of viable cells or microbes.)

Entries after “also recorded” stand apart in the source; their conditions may differ.

With `CC1(C)CC[C@]2(C(=O)O)CC[C@]3(C)C(=CC[C@@H]4[C@@]5(C)CC[C@H](OC(=O)CCC(=O)O)[C@@](C)(COC(=O)CCC(=O)O)[C@@H]5CC[C@]43C)[C@@H]2C1` [IVL-1, hederagenin disuccinate], the “SI - selectivity index, RAW ED50/AMA ED50” value in the test on RAW 267.4 macrophages (RAW 267.4 macrophages versus axenic L. mexicana amastigotes) is recorded as more than 43.5. Moreover, in the test on RAW 267.4 macrophages (toxicity study, 100 µM to 0.41 µM, 24 h), the “RAW ED50 - effective dose to kill 50% of host macrophage (RAW 267.4)” value was more than 100 µM. In addition, the “InMAC ED50 - effective dose to kill 50% of amastigotes within macrophage host (RAW 267.4)” value in test [1] is listed as “not active”. In the case of `CC1(C)CC[C@]2(C(=O)O)CC[C@]3(C)C(=CC[C@@H]4[C@@]5(C)CC[C@H](O)[C@@](C)(CO)[C@@H]5CC[C@]43C)[C@@H]2C1` [IVL-7, hederagenin], the “% inhibition Primary screen” value in test [2] is listed as less than 95%. On the same count and under the same terms, the entry for `CC1(C)CC[C@]2(C(=O)O)CC[C@]3(C)C(=CC[C@@H]4[C@@]5(C)CC[C@H](O)C(C)(C)[C@@H]5CC[C@]43C)[C@@H]2C1` [IVL-8, Oleanolic acid] is “fell below the threshold; also recorded: deselected”; for `CC1(C)CC[C@]2(C(=O)O)CC[C@]3(C)C(=CCC4[C@@]5(C)CC[C@H](O[C@@H]6O[C@H](CO)[C@@H](O)[C@H](O)[C@H]6O[C@@H]6O[C@H](CO)[C@@H](O)[C@H](O)[C@H]6O)[C@@](C)(CO)C5CC[C@]43C)[C@@H]2C1` (some centres unmarked) [IVL-14, hederoside F] it is “fell below the threshold; also recorded: did not reach this cut-off”; for `C[C@@H]1O[C@@H](O[C@H]2[C@H](O)[C@@H](O)[C@H](OC[C@H]3O[C@@H](OC(=O)[C@]45CCC(C)(C)C[C@H]4C4=CC[C@@H]6[C@@]7(C)CC[C@H](O[C@@H]8OC[C@H](O)[C@H](O)[C@H]8O)[C@@](C)(CO)[C@@H]7CC[C@@]6(C)[C@]4(C)CC5)[C@H](O)[C@@H](O)[C@@H]3O)O[C@@H]2CO)[C@H](O)[C@H](O)[C@H]1O` [IVL-15, hederacoside D] it is “inactive”. `CC1(C)CC[C@]2(CO)CC[C@]3(C)C(=CC[C@@H]4[C@@]5(C)CC[C@@H]6O[C@H]([C@H](O)[C@@H](O)[C@@H](O)CO)OC[C@@]6(C)[C@@H]5CC[C@]43C)[C@@H]2C1` [IVL-80, Anemoclemoside A2]: in test [3], the “AMA ED50 - effective dose to kill 50% of axenic L. mexicana amastigotes” value was more than 50 µM.
